# Laboratory results taken from ChEMBL document CHEMBL2321753, “Synthesis and biological evaluation of radioiodinated quinacrine-based derivatives for SPECT imaging of Aβ plaques” (Eur J Med Chem, 2013).
# Columns and labels:
# [1] = tested on: Liver; test: Biodistribution in ddY mouse liver at 0.1 to 0.4 uCi, iv after 30 mins by gamma counting; assay type: ADME, organism-based; settings: in vivo, 0.5 h
# Method in brief: (§1)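 [125I]ligand (0.1–0.4 µCi) in 100 µL PBS (pH 7.4) containing 30 µL DMSO, injected into the tail vein of ddY mice (5 weeks, 22–25 g). Mice sacrificed at 2, 10, 30 and 60 min. Organs removed, weighed and gamma-counted. Values are % injected dose per gram, except stomach as % dose per organ. Mean (SD) of 3–6 mice per time point.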
# [2] = tested on: Kidney; test: Biodistribution in ddY mouse kidney at 0.1 to 0.4 uCi, iv after 60 mins by gamma counting; assay type: ADME, organism-based; settings: in vivo, 1 h; method in brief: as §1
# [3] = tested on: Stomach; test: Biodistribution in ddY mouse stomach assessed per organ at 0.1 to 0.4 uCi, iv after 10 mins by gamma counting; assay type: ADME, organism-based; settings: in vivo; method in brief: as §1
# [4] = tested on: Intestine; test: Biodistribution in ddY mouse intestine at 0.1 to 0.4 uCi, iv after 30 mins by gamma counting; assay type: ADME, organism-based; settings: in vivo, 0.5 h; method in brief: as §1
# [5] = n-octanol-sodium phosphate buffer partition co-efficient, log D of the compound at pH 7.4 by shake flask method; assay type: physicochemical
# Method in brief: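 Shake-flask partition between n-octanol and sodium phosphate buffer, pH 7.4, shaken 10 min at room temperature, then centrifuged. Weighed 0.5 mL samples of each layer counted. log D from the ratio of cpm per gram of octanol to cpm per gram of buffer; n = 3.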
# [6] = tested on: Stomach; test: Biodistribution in ddY mouse stomach assessed per organ at 0.1 to 0.4 uCi, iv after 60 mins by gamma counting; assay type: ADME, organism-based; settings: in vivo, 1 h; method in brief: as §1
# [7] = tested on: Stomach; test: Biodistribution in ddY mouse stomach assessed per organ at 0.1 to 0.4 uCi, iv after 2 mins by gamma counting; assay type: ADME, organism-based; settings: in vivo; method in brief: as §1
# [8] = tested on: Liver; test: Biodistribution in ddY mouse liver at 0.1 to 0.4 uCi, iv after 60 mins by gamma counting; assay type: ADME, organism-based; settings: in vivo, 1 h; method in brief: as §1
# [9] = tested on: Lung; test: Biodistribution in ddY mouse lung at 0.1 to 0.4 uCi, iv after 60 mins by gamma counting; assay type: ADME, organism-based; settings: in vivo, 1 h; method in brief: as §1
# [10] = tested on: Spleen; test: Biodistribution in ddY mouse spleen at 0.1 to 0.4 uCi, iv after 30 mins by gamma counting; assay type: ADME, organism-based; settings: in vivo, 0.5 h; method in brief: as §1
# [11] = tested on: Intestine; test: Biodistribution in ddY mouse intestine at 0.1 to 0.4 uCi, iv after 10 mins by gamma counting; assay type: ADME, organism-based; settings: in vivo; method in brief: as §1
# [12] = tested on: Blood; test: Biodistribution in ddY mouse blood at 0.1 to 0.4 uCi, iv after 2 mins by gamma counting; assay type: ADME, organism-based; settings: in vivo; method in brief: as §1
# [13] = tested on: Brain; test: Biodistribution in ddY mouse brain at 0.1 to 0.4 uCi, iv after 10 mins by gamma counting; assay type: ADME, organism-based; settings: in vivo; method in brief: as §1
# [14] = tested on: Heart; test: Biodistribution in ddY mouse heart at 0.1 to 0.4 uCi, iv after 2 mins by gamma counting; assay type: ADME, organism-based; settings: in vivo; method in brief: as §1
# [15] = tested on: Spleen; test: Biodistribution in ddY mouse spleen at 0.1 to 0.4 uCi, iv after 2 mins by gamma counting; assay type: ADME, organism-based; settings: in vivo; method in brief: as §1
# [16] = tested on: Brain; test: Biodistribution in ddY mouse brain at 0.1 to 0.4 uCi, iv after 2 mins by gamma counting; assay type: ADME, organism-based; settings: in vivo; method in brief: as §1
# [17] = tested on: Intestine; test: Biodistribution in ddY mouse intestine at 0.1 to 0.4 uCi, iv after 2 mins by gamma counting; assay type: ADME, organism-based; settings: in vivo; method in brief: as §1
# [18] = tested on: Brain; test: Biodistribution in ddY mouse brain at 0.1 to 0.4 uCi, iv after 30 mins by gamma counting; assay type: ADME, organism-based; settings: in vivo, 0.5 h; method in brief: as §1
# [19] = tested on: Kidney; test: Biodistribution in ddY mouse kidney at 0.1 to 0.4 uCi, iv after 2 mins by gamma counting; assay type: ADME, organism-based; settings: in vivo; method in brief: as §1
# [20] = tested on: Lung; test: Biodistribution in ddY mouse lung at 0.1 to 0.4 uCi, iv after 2 mins by gamma counting; assay type: ADME, organism-based; settings: in vivo; method in brief: as §1
# [21] = tested on: Spleen; test: Biodistribution in ddY mouse spleen at 0.1 to 0.4 uCi, iv after 10 mins by gamma counting; assay type: ADME, organism-based; settings: in vivo; method in brief: as §1
# [22] = tested on: Stomach; test: Biodistribution in ddY mouse stomach assessed per organ at 0.1 to 0.4 uCi, iv after 30 mins by gamma counting; assay type: ADME, organism-based; settings: in vivo, 0.5 h; method in brief: as §1
# [23] = tested on: Lung; test: Biodistribution in ddY mouse lung at 0.1 to 0.4 uCi, iv after 30 mins by gamma counting; assay type: ADME, organism-based; settings: in vivo, 0.5 h; method in brief: as §1
# [24] = tested on: Brain; test: Biodistribution in ddY mouse brain at 0.1 to 0.4 uCi, iv after 60 mins by gamma counting; assay type: ADME, organism-based; settings: in vivo, 1 h; method in brief: as §1
# [25] = tested on: Blood; test: Biodistribution in ddY mouse blood at 0.1 to 0.4 uCi, iv after 60 mins by gamma counting; assay type: ADME, organism-based; settings: in vivo, 1 h; method in brief: as §1
# [26] = tested on: Intestine; test: Biodistribution in ddY mouse intestine at 0.1 to 0.4 uCi, iv after 60 mins by gamma counting; assay type: ADME, organism-based; settings: in vivo, 1 h; method in brief: as §1
# [27] = tested on: Liver; test: Biodistribution in ddY mouse liver at 0.1 to 0.4 uCi, iv after 2 mins by gamma counting; assay type: ADME, organism-based; settings: in vivo; method in brief: as §1
# [28] = tested on: Pancreas; test: Biodistribution in ddY mouse pancreas at 0.1 to 0.4 uCi, iv after 30 mins by gamma counting; assay type: ADME, organism-based; settings: in vivo, 0.5 h; method in brief: as §1
# [29] = tested on: Pancreas; test: Biodistribution in ddY mouse pancreas at 0.1 to 0.4 uCi, iv after 10 mins by gamma counting; assay type: ADME, organism-based; settings: in vivo; method in brief: as §1
# [30] = tested on: Liver; test: Biodistribution in ddY mouse liver at 0.1 to 0.4 uCi, iv after 10 mins by gamma counting; assay type: ADME, organism-based; settings: in vivo; method in brief: as §1
# [31] = tested on: Kidney; test: Biodistribution in ddY mouse kidney at 0.1 to 0.4 uCi, iv after 10 mins by gamma counting; assay type: ADME, organism-based; settings: in vivo; method in brief: as §1
# [32] = tested on: Pancreas; test: Biodistribution in ddY mouse pancreas at 0.1 to 0.4 uCi, iv after 60 mins by gamma counting; assay type: ADME, organism-based; settings: in vivo, 1 h; method in brief: as §1
# [33] = tested on: Pancreas; test: Biodistribution in ddY mouse pancreas at 0.1 to 0.4 uCi, iv after 2 mins by gamma counting; assay type: ADME, organism-based; settings: in vivo; method in brief: as §1
# [34] = tested on: Heart; test: Biodistribution in ddY mouse heart at 0.1 to 0.4 uCi, iv after 60 mins by gamma counting; assay type: ADME, organism-based; settings: in vivo, 1 h; method in brief: as §1
# [35] = tested on: Blood; test: Biodistribution in ddY mouse blood at 0.1 to 0.4 uCi, iv after 30 mins by gamma counting; assay type: ADME, organism-based; settings: in vivo, 0.5 h; method in brief: as §1
# [36] = tested on: Heart; test: Biodistribution in ddY mouse heart at 0.1 to 0.4 uCi, iv after 10 mins by gamma counting; assay type: ADME, organism-based; settings: in vivo; method in brief: as §1
# [37] = tested on: Lung; test: Biodistribution in ddY mouse lung at 0.1 to 0.4 uCi, iv after 10 mins by gamma counting; assay type: ADME, organism-based; settings: in vivo; method in brief: as §1
# [38] = tested on: Blood; test: Biodistribution in ddY mouse blood at 0.1 to 0.4 uCi, iv after 10 mins by gamma counting; assay type: ADME, organism-based; settings: in vivo; method in brief: as §1
# [39] = tested on: Spleen; test: Biodistribution in ddY mouse spleen at 0.1 to 0.4 uCi, iv after 60 mins by gamma counting; assay type: ADME, organism-based; settings: in vivo, 1 h; method in brief: as §1
# [40] = tested on: Kidney; test: Biodistribution in ddY mouse kidney at 0.1 to 0.4 uCi, iv after 30 mins by gamma counting; assay type: ADME, organism-based; settings: in vivo, 0.5 h; method in brief: as §1
# [41] = tested on: Heart; test: Biodistribution in ddY mouse heart at 0.1 to 0.4 uCi, iv after 30 mins by gamma counting; assay type: ADME, organism-based; settings: in vivo, 0.5 h; method in brief: as §1
smiles,measurement,setting,value
COc1c2ccc([125I])cc2nc2ccc(N(C)C)cc12,Drug uptake,[1],18.54 % ID/g
same,Drug uptake,[2],4.81 % ID/g
same,Drug uptake,[3],5.1 %ID
same,Drug uptake,[4],17.49 % ID/g
same,logD,[5],1.81
same,Drug uptake,[6],4.33 %ID
same,Drug uptake,[7],1.83 %ID
same,Drug uptake,[8],10.79 % ID/g
same,Drug uptake,[9],3.87 % ID/g
same,Drug uptake,[10],5.4 % ID/g
same,Drug uptake,[11],14.19 % ID/g
same,Drug uptake,[12],8.34 % ID/g
same,Drug uptake,[13],1.96 % ID/g
same,Drug uptake,[14],5.83 % ID/g
same,Drug uptake,[15],5.09 % ID/g
same,Drug uptake,[16],2.09 % ID/g
same,Drug uptake,[17],1.86 % ID/g
same,Drug uptake,[18],1.6 % ID/g
same,Drug uptake,[19],10.94 % ID/g
same,Drug uptake,[20],7.17 % ID/g
same,Drug uptake,[21],4.07 % ID/g
same,Drug uptake,[22],4.2 %ID
same,Drug uptake,[23],6.67 % ID/g
same,Drug uptake,[24],0.71 % ID/g
same,Drug uptake,[25],5.17 % ID/g
same,Drug uptake,[26],11.2 % ID/g
same,Drug uptake,[27],20.78 % ID/g
same,Drug uptake,[28],2.29 % ID/g
same,Drug uptake,[29],2.47 % ID/g
same,Drug uptake,[30],20.71 % ID/g
same,Drug uptake,[31],8.99 % ID/g
same,Drug uptake,[32],1.14 % ID/g
same,Drug uptake,[33],4.11 % ID/g
same,Drug uptake,[34],2.38 % ID/g
same,Drug uptake,[35],6.52 % ID/g
same,Drug uptake,[36],3.78 % ID/g
same,Drug uptake,[37],6.66 % ID/g
same,Drug uptake,[38],7 % ID/g
same,Drug uptake,[39],2.43 % ID/g
same,Drug uptake,[40],10.72 % ID/g
same,Drug uptake,[41],4.09 % ID/g
